Measured values pooled from the literature.
Protocols differ between the studies behind these lines.
Target: Homeodomain-interacting protein kinase 2 (HIPK2, Homo sapiens, UniProt Q9H2X6)
Read-out: enzyme activity
Action: inhibitor

| Compound | assay | conditions | remaining activity |
| --- | --- | --- | --- |
| CC(C)(O)[C@H]1CC[C@H](Nc2ccc3ncc(-c4cccc(C(F)(F)F)c4)n3n2)CC1 |  | 1 µM | 70.3% |
| O=C(O)c1ccc2c(c1)nc(Nc1ccc(Cl)cc1)c1ncncc12 | radiometric | 1 µM | -2% |
| Nc1nc(NC2CCCCC2)sc1C(=O)c1ccccc1 |  | 10 µM | 64% |
| CCN(CC)c1ccc(C2=NNC(=O)CC2C)cc1[N+](=O)[O-] (stereo not shown) |  | 10 µM | 106% |
| FC(F)c1nc2ccccc2n1-c1nc(N2CCOCC2)nc(N2CCOCC2)n1 |  | 10 µM | 63% |
| O=C(O)c1ccc2c(c1)nc(Nc1ccc(F)c(Cl)c1)c1ccncc12 | radiometric | 1 µM | 1% |
| CC(C)(C)C(=O)c1sc(NC2CCCCC2)nc1N |  | 10 µM | 79% |
| CC(C)(C)c1nc(-c2cccc(NS(=O)(=O)c3c(F)cccc3F)c2F)c(-c2ccnc(N)n2)s1 | radiometric | 1 µM | 80% |
| CCCOc1ccc(OC)c(F)c1C(=O)c1ccc(C(=O)N[C@@H]2CNC[C@H]2NC(=O)c2ccc3[nH]ncc3c2)cc1 |  | 10 µM | 94% |
| Cn1c(=O)n(-c2ccc(C(C)(C)C#N)cc2)c2c3cc(-c4cnc5ccccc5c4)ccc3ncc21 |  | 10 µM | 101% |
| O=C(O)c1ccc2c(c1)nc(NCCc1cccc(F)c1)c1ncncc12 | radiometric | 1 µM | 6% |
| O=C(Nc1cnn(-c2csc(C(=O)NC3COC3)c2)c1)Nc1c(F)cccc1Cl |  | 5 µM | 92.6% |
| COc1cc(Cl)c(C(=O)N[C@@H](CN[C@H]2CC[C@@H](N)CC2)Cc2ccc(C#N)cc2)cc1-c1ccc(CN[C@H](C)c2ccc(C)cc2)o1 |  | 1 µM | 105% |
